# Experiments:
# [1] = tested on: Corynebacterium amycolatum; experiment: Antibacterial activity against Corynebacterium amycolatum after 48 hrs by broth microdilution method; format: functional
# Outline: (§1)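 Broth microdilution per CLSI in cation-adjusted Mueller-Hinton broth supplemented with 0.5% (vol/vol) Tween 80. Plates incubated at 35°C in ambient air for 44 to 48 h, then read visually. MICs in μg/ml; a geometric mean MIC was calculated across the corynebacterial strains.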
# Cutibacterium acnes [2] = experiment: Antibacterial activity against drug-resistant Propionibacterium acnes P95 after 72 hrs; format: functional
# Outline: (§2)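 MBC for P. acnes followed MIC assays by standard methodology. Samples were plated on Wilkins-Chalgren agar, incubated anaerobically in GENbox jars at 35 to 37°C, and examined for growth after 72 h.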
# Cutibacterium acnes [3] = experiment: Antibacterial activity against drug-resistant Propionibacterium acnes SW16 after 48 hrs by broth microdilution method; format: functional
# Outline: (§3)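 Broth microdilution MIC in Wilkins-Chalgren broth without lysed horse blood, following CLSI anaerobe guidelines. Plates were held in anaerobic jars with atmosphere generators (O2 <0.1% by 2.5 h, CO2 >15% by 24 h) at 35 to 37°C for 48 h. Growth was read with an illuminated plate reader and magnifying mirror.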
# Staphylococcus aureus [4] = experiment: Antibacterial activity against methicillin-resistant Staphylococcus aureus after 20 to 24 hrs by broth microdilution method
# Cutibacterium acnes [5] = experiment: Antibacterial activity against drug-resistant Propionibacterium acnes SW101T after 48 hrs by broth microdilution method; format: functional; outline: as §3
# Cutibacterium acnes [6] = experiment: Antibacterial activity against drug-resistant Propionibacterium acnes SW11 after 48 hrs by broth microdilution method; format: functional; outline: as §3
# Cutibacterium acnes [7] = experiment: Antibacterial activity against drug-resistant Propionibacterium acnes SW101T after 72 hrs; format: functional; outline: as §2
# Cutibacterium acnes [8] = experiment: Antibacterial activity against drug-resistant Propionibacterium acnes P:413 after 48 hrs by broth microdilution method; format: functional; outline: as §3
# Cutibacterium acnes [9] = experiment: Antibacterial activity against drug-resistant Propionibacterium acnes P95 after 48 hrs by broth microdilution method; format: functional; outline: as §3
# Cutibacterium acnes [10] = experiment: Antibacterial activity against drug-resistant Propionibacterium acnes SW54EA after 48 hrs by broth microdilution method; format: functional; outline: as §3
# Cutibacterium acnes [11] = experiment: Antibacterial activity against drug-resistant Propionibacterium acnes OK8/97 after 48 hrs by broth microdilution method; format: functional; outline: as §3
# Cutibacterium acnes [12] = experiment: Antibacterial activity against drug-resistant Propionibacterium acnes EG7NS after 48 hrs by broth microdilution method; format: functional; outline: as §3
# Cutibacterium acnes [13] = experiment: Antibacterial activity against drug-resistant Propionibacterium acnes P425:1 after 48 hrs by broth microdilution method; format: functional; outline: as §3
# Staphylococcus aureus [14] = experiment: Antibacterial activity against borderline oxacillin-resistant Staphylococcus aureus after 20 to 24 hrs by broth microdilution method
# [15] = tested on: Propionibacterium granulosum; experiment: Antibacterial activity against drug-resistant Propionibacterium granulosum QK6/92 after 48 hrs by broth microdilution method
# Cutibacterium acnes [16] = experiment: Antibacterial activity against drug-resistant Propionibacterium acnes EG7NS after 72 hrs; format: functional; outline: as §2
# Cutibacterium acnes [17] = experiment: Antibacterial activity against drug-resistant Propionibacterium acnes SW3CD after 72 hrs; format: functional; outline: as §2
# Cutibacterium acnes [18] = experiment: Antibacterial activity against drug-resistant Propionibacterium acnes FG7E after 48 hrs by broth microdilution method; format: functional; outline: as §3
# Cutibacterium acnes [19] = experiment: MBC/MIC ratio of Propionibacterium acnes SW101T; format: functional
# Outline: (§4)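 MIC by CLSI broth microdilution in Wilkins-Chalgren broth in anaerobic jars (O2 <0.1%, CO2 >15%), read after 48 h at 35–37°C on an illuminated plate reader. For MBC, samples were plated onto Wilkins-Chalgren agar and incubated anaerobically for 72 h at 35–37°C before growth was scored.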
# [20] = tested on: Streptococcus equi subsp. zooepidemicus; experiment: Antibacterial activity against Streptococcus equi subsp. zooepidemicus after 48 hrs by broth microdilution method; format: functional
# Cutibacterium acnes [21] = experiment: Antibacterial activity against drug-resistant Propionibacterium acnes SW101CDA after 48 hrs by broth microdilution method; format: functional; outline: as §3
# Cutibacterium acnes [22] = experiment: Antibacterial activity against drug-resistant Propionibacterium acnes SP64E after 48 hrs by broth microdilution method; format: functional; outline: as §3
# Cutibacterium acnes [23] = experiment: Antibacterial activity against drug-resistant Propionibacterium acnes P401:5 after 48 hrs by broth microdilution method; format: functional; outline: as §3
# Cutibacterium acnes [24] = experiment: Antibacterial activity against drug-resistant Propionibacterium acnes SW17 after 48 hrs by broth microdilution method; format: functional; outline: as §3
# [25] = Antibacterial activity against Streptococcus dysgalactiae subsp. dysgalactiae after 48 hrs by broth microdilution method; format: functional
# Cutibacterium acnes [26] = experiment: Antibacterial activity against drug-resistant Propionibacterium acnes P429:1 (BC) after 48 hrs by broth microdilution method; format: functional; outline: as §3
# Staphylococcus aureus [27] = experiment: Antibacterial activity against methicillin-susceptible Staphylococcus aureus after 48 hrs by broth microdilution method; format: functional
# [28] = tested on: Corynebacterium minutissimum; experiment: Antibacterial activity against Corynebacterium minutissimum after 48 hrs by broth microdilution method; format: functional; outline: as §1
# [29] = tested on: Corynebacterium diphtheriae; experiment: Antibacterial activity against Corynebacterium diphtheriae after 48 hrs by broth microdilution method; format: functional; outline: as §1
# Cutibacterium acnes [30] = experiment: Antibacterial activity against drug-resistant Propionibacterium acnes GE4E after 72 hrs; format: functional; outline: as §2
# Cutibacterium acnes [31] = experiment: Antibacterial activity against drug-resistant Propionibacterium acnes EG13NS after 48 hrs by broth microdilution method; format: functional; outline: as §3
# Cutibacterium acnes [32] = experiment: Antibacterial activity against drug-resistant Propionibacterium acnes SW10 after 48 hrs by broth microdilution method; format: functional; outline: as §3
# Cutibacterium acnes [33] = experiment: MBC/MIC ratio of Propionibacterium acnes GE4E; format: functional; outline: as §4
# Cutibacterium acnes [34] = experiment: Antibacterial activity against drug-resistant Propionibacterium acnes SW26 after 48 hrs by broth microdilution method; format: functional; outline: as §3
# Cutibacterium acnes [35] = experiment: Antibacterial activity against drug-resistant Propionibacterium acnes EG3NS after 48 hrs by broth microdilution method; format: functional; outline: as §3
# [36] = tested on: Propionibacterium granulosum; experiment: Antibacterial activity against drug-resistant Propionibacterium granulosum NCTC-11865 after 48 hrs by broth microdilution method; format: functional; conditions: Cutibacterium granulosum, NCTC-11865, 48 h; outline: as §3
# Corynebacterium jeikeium = experiment: Antibacterial activity against Corynebacterium jeikeium after 48 hrs by broth microdilution method; format: functional; outline: as §1
# Cutibacterium acnes [37] = experiment: Antibacterial activity against drug-resistant Propionibacterium acnes P429:1 (SC) after 48 hrs by broth microdilution method; format: functional; outline: as §3
# Cutibacterium acnes [38] = experiment: Antibacterial activity against drug-resistant Propionibacterium acnes P322:2 after 48 hrs by broth microdilution method; format: functional; outline: as §3
# [39] = tested on: Staphylococcus epidermidis; experiment: Antibacterial activity against Staphylococcus epidermidis after 48 hrs by broth microdilution method; format: functional
# Cutibacterium acnes [40] = experiment: Antibacterial activity against drug-resistant Propionibacterium acnes D-04/97 after 48 hrs by broth microdilution method; format: functional; outline: as §3
# Cutibacterium acnes [41] = experiment: Antibacterial activity against drug-resistant Propionibacterium acnes GE46EB after 48 hrs by broth microdilution method; format: functional; outline: as §3
# Cutibacterium acnes [42] = experiment: Antibacterial activity against drug-resistant Propionibacterium acnes SW3CD after 48 hrs by broth microdilution method; format: functional; outline: as §3
# Streptococcus pyogenes = experiment: Antibacterial activity against Streptococcus pyogenes after 20 to 24 hrs by broth microdilution method
# Cutibacterium acnes [43] = experiment: Antibacterial activity against drug-resistant Propionibacterium acnes GE4E after 48 hrs by broth microdilution method; format: functional; outline: as §3
# Cutibacterium acnes [44] = experiment: MBC/MIC ratio of Propionibacterium acnes EG7NS; format: functional; outline: as §4
# Cutibacterium acnes [45] = experiment: MBC/MIC ratio of Propionibacterium acnes P95; format: functional; outline: as §4
# Cutibacterium acnes [46] = experiment: MBC/MIC ratio of Propionibacterium acnes SW3CD; format: functional; outline: as §4
smiles,measurement,setting,value
CC[C@H]1OC(=O)[C@H](C)[C@@H](O[C@H]2C[C@@](C)(OC)[C@@H](O)[C@H](C)O2)[C@H](C)[C@@H](O[C@@H]2O[C@H](C)C[C@H](N(C)C)[C@H]2O)[C@](C)(OC)C[C@@H](C)C(=O)[C@H](C)[C@H]2[C@H](SCCn3cnc4cccnc43)C(=O)O[C@@]21C,MIC,[1],0.88 µg/mL
same,MBC,Cutibacterium acnes [2],≤ 0.06 µg/mL
same,MIC,Cutibacterium acnes [3],≤ 0.06 µg/mL
same,MIC,Staphylococcus aureus [4],4.32 µg/mL
same,MIC,Cutibacterium acnes [5],4 µg/mL
same,MIC,Cutibacterium acnes [6],≤ 0.06 µg/mL
same,MBC,Cutibacterium acnes [7],> 32 µg/mL
same,MIC,Cutibacterium acnes [8],≤ 0.06 µg/mL
same,MIC,Cutibacterium acnes [9],≤ 0.06 µg/mL
same,MIC,Cutibacterium acnes [10],0.5 µg/mL
same,MIC,Cutibacterium acnes [11],≤ 0.06 µg/mL
same,MIC,Cutibacterium acnes [12],≤ 0.06 µg/mL
same,MIC,Cutibacterium acnes [13],4 µg/mL
same,MIC,Staphylococcus aureus [14],4.32 µg/mL
same,MIC,[15],0.125 µg/mL
same,MBC,Cutibacterium acnes [16],≤ 0.06 µg/mL
same,MBC,Cutibacterium acnes [17],≤ 0.06 µg/mL
same,MIC,Cutibacterium acnes [18],0.5 µg/mL
same,Ratio,Cutibacterium acnes [19],>8
same,MIC,[20],0.08 µg/mL
same,MIC,Cutibacterium acnes [21],64 µg/mL
same,MIC,Cutibacterium acnes [22],≥ 256 µg/mL
same,MIC,Cutibacterium acnes [23],≤ 0.06 µg/mL
same,MIC,Cutibacterium acnes [24],≤ 0.06 µg/mL
same,MIC,[25],0.12 µg/mL
same,MIC,Cutibacterium acnes [26],0.5 µg/mL
same,MIC,Staphylococcus aureus [27],4.32 µg/mL
same,MIC,[28],0.88 µg/mL
same,MIC,[29],0.88 µg/mL
same,MBC,Cutibacterium acnes [30],≥ 256 µg/mL
same,MIC,Cutibacterium acnes [31],≤ 0.06 µg/mL
same,MIC,Cutibacterium acnes [32],≤ 0.06 µg/mL
same,Ratio,Cutibacterium acnes [33],>=2
same,MIC,Cutibacterium acnes [34],≤ 0.06 µg/mL
same,MIC,Cutibacterium acnes [35],≤ 0.06 µg/mL
same,MIC,[36],≤ 0.06 µg/mL
same,MIC,Corynebacterium jeikeium,0.88 µg/mL
same,MIC,Cutibacterium acnes [37],≤ 0.06 µg/mL
same,MIC,Cutibacterium acnes [38],0.25 µg/mL
same,MIC,[39],4.24 µg/mL
same,MIC,Cutibacterium acnes [40],≤ 0.06 µg/mL
same,MIC,Cutibacterium acnes [41],256 µg/mL
same,MIC,Cutibacterium acnes [42],≤ 0.06 µg/mL
same,MIC,Streptococcus pyogenes,0.19 µg/mL
same,MIC,Cutibacterium acnes [43],128 µg/mL
CN(C)[C@@H]1C(O)=C(C(N)=O)C(=O)[C@@]2(O)C(O)=C3C(=O)c4c(O)cccc4[C@@](C)(O)[C@H]3C[C@@H]12 [TETRACYCLINE],MIC,[1],5.16 µg/mL
same,MBC,Cutibacterium acnes [2],32 µg/mL
same,MIC,Cutibacterium acnes [3],0.25 µg/mL
same,MIC,Staphylococcus aureus [4],3.17 µg/mL
same,MIC,Cutibacterium acnes [5],32 µg/mL
same,MIC,Cutibacterium acnes [6],2 µg/mL
same,MBC,Cutibacterium acnes [7],> 32 µg/mL
same,MIC,Cutibacterium acnes [8],16 µg/mL
same,MIC,Cutibacterium acnes [9],0.5 µg/mL
same,MIC,Cutibacterium acnes [10],0.5 µg/mL
same,Ratio,Cutibacterium acnes [44],>=533
same,MIC,Cutibacterium acnes [11],0.5 µg/mL
same,MIC,Cutibacterium acnes [12],≤ 0.06 µg/mL
same,MIC,Cutibacterium acnes [13],16 µg/mL
same,MIC,Staphylococcus aureus [14],3.17 µg/mL
same,MIC,[15],1 µg/mL
same,MBC,Cutibacterium acnes [16],> 32 µg/mL
same,MBC,Cutibacterium acnes [17],> 32 µg/mL
same,Ratio,Cutibacterium acnes [45],>64
same,MIC,Cutibacterium acnes [18],32 µg/mL
same,Ratio,Cutibacterium acnes [19],>1
same,MIC,[20],8 µg/mL
same,MIC,Cutibacterium acnes [21],≤ 0.06 µg/mL
same,MIC,Cutibacterium acnes [22],1 µg/mL
same,MIC,Cutibacterium acnes [23],32 µg/mL
same,MIC,Cutibacterium acnes [24],0.25 µg/mL
same,MIC,[25],4.58 µg/mL
same,MIC,Cutibacterium acnes [26],1 µg/mL
same,MIC,Staphylococcus aureus [27],3.17 µg/mL
same,MIC,[28],5.16 µg/mL
same,MIC,[29],5.16 µg/mL
same,MBC,Cutibacterium acnes [30],> 32 µg/mL
same,MIC,Cutibacterium acnes [31],1 µg/mL
same,MIC,Cutibacterium acnes [32],0.5 µg/mL
same,Ratio,Cutibacterium acnes [33],>16
same,MIC,Cutibacterium acnes [34],0.5 µg/mL
same,MIC,Cutibacterium acnes [35],0.5 µg/mL
same,Ratio,Cutibacterium acnes [46],>32
same,MIC,[36],0.5 µg/mL
same,MIC,Corynebacterium jeikeium,5.16 µg/mL
same,MIC,Cutibacterium acnes [37],≥ 32 µg/mL
same,MIC,Cutibacterium acnes [38],32 µg/mL
same,MIC,[39],7.55 µg/mL
same,MIC,Cutibacterium acnes [40],1 µg/mL
same,MIC,Cutibacterium acnes [41],1 µg/mL
same,MIC,Cutibacterium acnes [42],1 µg/mL
same,MIC,Streptococcus pyogenes,3.25 µg/mL
same,MIC,Cutibacterium acnes [43],2 µg/mL
